Data on seven molecules can be found in PubChem BioAssay.

Activity calls are given as the source filed them.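 Rule for the calls, unless noted: active = visually confirmed hit in the image check and inhibition above 20%; inconclusive = visually confirmed hit but inhibition not above 20%; inactive = no visual hit in the image check.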

A short description of test [1]: inhibitors of TNFa-induced NFkB p65 translocation, primary screen, imaging, HUVEC, MLSMR starter and 10KST1 sets (AID 438;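 active = inhibition above 20% together with a positive visual image hit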;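 note: compound added about 3h40 before a 20 min TNFalpha stimulation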;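 for inhibition: signal is the nuclear over cytoplasmic p65 intensity ratio per well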). The settings on record: HUVEC TNFa-induced p65 nuclear translocation; cell count: measured here: nuclei count (cytotoxicity indicator), at 2.08 µM; inhibition: at 2 µM, stronger effect = higher value, 0% TNFa-plus-vehicle, 100% no-TNFa wells.
The nature of test [2]: endothelial E-selectin expression blockers – imaging, HUVEC, immunofluorescence, MLSMR starter and 10KST1 sets, primary screen (AID 487).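 For inhibition: signal is fraction of cell area covered by stained E-selectin grains.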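 For nuclei count: 100% = median nuclei count of all wells on the same plate.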 The following applies: HUVEC TNFalpha-induced E-selectin immunofluorescence imaging, at 2 µM; inhibition: stronger effect = higher value; nuclei count: measured here: cell number, toxicity.
A short description of test [3]: Primary imaging screen for DUSP6 inhibitors that restore phospho-Erk in transfected HeLa cells, chemical complementation (AID 609;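 active = compounds giving at least 50% inhibition in the cell-based MKP-3 phosphatase rescue imaging test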;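 for inhibition: phospho-Erk level distribution per well compared with pooled transfected vehicle control wells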). The settings on record: HeLa MKP-3 transfected, phospho-Erk imaging KS statistic, at 10 µM, cells stimulated with TPA for 15 min.
For test [4], the target named is Dual specificity protein phosphatase 6 (Homo sapiens) (UniProt Q16828). The description is as above. The settings on record: HeLa MKP-3 transfected, phospho-Erk imaging KS statistic; at 10 µM; stronger effect = higher value; cells stimulated with TPA for 15 min.
The target in test [5] is Voltage-gated potassium channel subunit beta-2 (Rattus norvegicus) (UniProt P62483). Kind of test: inhibitors of rat Kvbeta2 reductase activity – biochemical, NADPH fluorescence, primary screen (AID 622;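 active = fluorescence slope higher than the sample average by over 3 SD, cut at about -0.22 in these data, passing the limit was not always enough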;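 note: slope of raw intensity against log time taken from 70 to 1610 s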). The following applies: recombinant KvBeta, 4-cyanobenzaldehyde reduction, at 10 µM, stronger effect = higher value.
The target is the same in test [6]. Kind of test: enhancers of rat Kvbeta2 NADPH turnover – biochemical, NADPH fluorescence, primary screen (AID 623;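 active = NADPH fluorescence slope more negative than the mean of all samples by about 3 SD, 99.7% confidence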;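 note: fluorescence intensity change per second fitted from 20 to 320 s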). The following applies: Recombinant KvBeta, NADPH fluorescence decrease slope, 10 min; at 10 µM; stronger effect = lower value.
Test [7] has as its target Muscarinic acetylcholine receptor M4 (Homo sapiens) (UniProt P08173). Kind of test: M4-linked GIRK flux change, two-sided – cell-based, HEK293 M4/GIRK, thallium flux, BTC-AM, M4 allosteric agonist project, primary screen (AID 625;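 active = fluorescence slope after compound addition differing from the mean of all tested samples at 99.7% confidence, mostly higher but some lower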;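 note: thallium influx through GIRK channels coupled to M4 in HEK293 cells with BTC-AM dye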). The settings on record: at 10 µM, actives lie on both sides. Put shortly:
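assay system = HEK293 cells with M4 receptor and GIRK channels | medium = pH 7.3 thallium assay buffer | doses = 10 µM final, single point | timing = cells overnight at 37 °C, BTC-AM loading 1 h, reads 2 min total | signal = BTC-AM fluorescence, 1 Hz kinetic reads | read-out = post-addition slope, 15–24 s, of baseline-normalized fluorescence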

Test [8] is described as follows: inhibitors of larval lipid processing in zebrafish, primary screen, whole organism, PED6 fluorescence, gall bladder and intestine (AID 686;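 active = a full or partial loss of lipid-probe fluorescence in the fish gall bladder, intestine or both, judged by eye; inactive = no fluorescence loss, or compound toxic to the fish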;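 note: larvae 5 to 7 days old with five fish per well; signal comes from phospholipase A2 cleavage of quenched PED6 carried via bile; overnight exposure to compound and PED6 before scoring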). The following applies: Zebrafish larvae PED6 lipid processing, fluorescence scoring; screened at 20 µM (by protocol). Put shortly:
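Also added: quenched phospholipase substrate PED6, 100 nM final, ingested by larvae; System: zebrafish larvae, 5-7 d; Quantity: 5 larvae per well; Compound: 20 µM single dose; Schedule: overnight compound and PED6 incubation; Read-out: visual per-well fluorescence inhibition score; Measured by: By-eye fluorescence microscopy; Medium: E3.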

A short description of test [9]: loss of swimming-algae plug formation – whole organism, Chlamydomonas reinhardtii, WT vs cilia-less mutant, absorbance, 96-well, primary screen (AID 463189;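 active = inhibition at or above 50% relative to wild type and mutant plate controls; inactive = inhibition below 50%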;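 note: 0% = wild type cc124 cells in DMSO and 100% = ciliumless bld1 mutant cells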). The settings on record: Chlamydomonas reinhardtii gravitaxis, OD600 absorbance, 2 days; at 10 µM; stronger effect = higher value.
Where [10] appears, read: measured here: cell density z-score.
The mark [11] stands for this setting: measured here: nuclear c-Myc green intensity z-score.
The mark [12] stands for this setting: measured here: nuclear pErk red intensity z-score, stronger effect = higher value.

Dual specificity protein phosphatase 6 (Homo sapiens), sequence (Q16828 whole entry, looked up): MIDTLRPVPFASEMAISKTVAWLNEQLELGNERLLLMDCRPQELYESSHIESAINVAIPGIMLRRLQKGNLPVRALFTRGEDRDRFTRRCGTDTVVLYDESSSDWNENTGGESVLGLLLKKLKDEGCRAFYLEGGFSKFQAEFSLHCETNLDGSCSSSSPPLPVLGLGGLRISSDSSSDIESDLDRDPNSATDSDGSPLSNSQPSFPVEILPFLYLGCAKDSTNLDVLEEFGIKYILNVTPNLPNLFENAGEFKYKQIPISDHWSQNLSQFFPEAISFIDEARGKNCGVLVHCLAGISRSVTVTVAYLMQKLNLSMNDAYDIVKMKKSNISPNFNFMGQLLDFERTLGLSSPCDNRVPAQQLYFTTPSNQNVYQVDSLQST
Voltage-gated potassium channel subunit beta-2 (Rattus norvegicus), sequence (P62483 whole entry, looked up): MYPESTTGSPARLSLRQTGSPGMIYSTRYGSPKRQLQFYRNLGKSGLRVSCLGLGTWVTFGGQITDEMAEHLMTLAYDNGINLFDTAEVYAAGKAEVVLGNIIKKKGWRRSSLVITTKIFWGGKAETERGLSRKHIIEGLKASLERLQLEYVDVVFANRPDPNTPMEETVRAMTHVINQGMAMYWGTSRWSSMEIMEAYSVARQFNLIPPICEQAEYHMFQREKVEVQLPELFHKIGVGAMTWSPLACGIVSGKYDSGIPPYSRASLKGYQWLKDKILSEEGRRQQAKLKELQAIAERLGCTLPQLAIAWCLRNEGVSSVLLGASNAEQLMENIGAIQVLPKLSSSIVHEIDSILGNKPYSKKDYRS
Muscarinic acetylcholine receptor M4 (Homo sapiens), sequence (P08173 whole entry, looked up): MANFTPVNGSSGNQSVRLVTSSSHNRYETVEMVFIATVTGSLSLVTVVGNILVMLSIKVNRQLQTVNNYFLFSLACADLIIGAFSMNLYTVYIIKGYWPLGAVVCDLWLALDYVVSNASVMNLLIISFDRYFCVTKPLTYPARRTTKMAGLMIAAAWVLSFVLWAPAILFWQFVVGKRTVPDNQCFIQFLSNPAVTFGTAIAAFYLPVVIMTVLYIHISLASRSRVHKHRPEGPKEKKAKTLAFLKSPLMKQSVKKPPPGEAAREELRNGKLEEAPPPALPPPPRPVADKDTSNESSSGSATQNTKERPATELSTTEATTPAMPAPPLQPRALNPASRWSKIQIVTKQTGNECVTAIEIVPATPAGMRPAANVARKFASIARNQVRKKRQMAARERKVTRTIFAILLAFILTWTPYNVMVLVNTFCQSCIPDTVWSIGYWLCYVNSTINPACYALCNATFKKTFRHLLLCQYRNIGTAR

The term inhibition denotes the change of the read-out against control, counted positive when it falls. `Clc1ccc(-n2ncc3c(NCc4cccs4)ncnc32)cc1`: the cell count in test [1] was determined as 615. Also, the inhibition was -9.4% (inactive) in test [1], -52.5% (inactive) in test [2], 11.4% (inactive) in [4] and 42.7% (inactive) in test [9]. In addition, in [2], the nuclei count is 125%. Also, the z-score in [3] (setting [10]) was found to be 0.539; in [3] (setting [11]), 0.108; in [3] (setting [12]), 0.0803. Also, the fluorescence slope is -0.385 (inactive) in test [5] and 0.00704 (inactive) in test [7]. In [6], the NADPH fluorescence slope is -2.1e-05 (inactive). For the same molecule, the outcome in test [8] was inactive.

Turning to `Cn1c(=O)c2c(nc(NCc3ccco3)n2Cc2ccc(Cl)cc2Cl)n(C)c1=O`, in test [1], the cell count was 644. Further, the inhibition was 3.3% (inactive) in test [1], -21.8% (inactive) in [2], 12.8% (inactive) in test [4] and -11.8% (inactive) in test [9]. In addition, the nuclei count in test [2] is 104%. The values for the z-score in test [3] (setting [10]), in test [3] (setting [11]) and in test [3] (setting [12]) were -0.0402, -0.421 and 0.466, respectively. Also, the figures for the fluorescence slope in test [5] and in test [7] were -0.405 (inactive) and 0.00546 (inactive), respectively. Also, in test [6], the NADPH fluorescence slope is -1.9e-05 (inactive). Besides, in test [8], the molecule was classed as inactive.

With `Cc1c(O)c(CN2CCCC2)cc2c1oc(=O)c1ccccc12`, in test [1], the cell count was 602. Also, the inhibition in [1] was 3.3% (inactive); in test [2], 92.9% (active); in test [4], -8.95% (inactive); in test [9] it was 17.4% (inactive). In test [2], this molecule yielded a nuclei count of 77.2%. The z-score in test [3] (setting [10]) is 0.99; in [3] (setting [11]), 0.189; in [3] (setting [12]) it was -0.00827. In addition, the fluorescence slope in [5] was -0.44 (inactive); in [7], 0.00331 (inactive). The NADPH fluorescence slope in test [6] is -2.9e-05 (inactive). Also, the call in test [8] was inactive.

In the case of `Cc1cc(CCC(=O)O)c(C)cc1CCC(=O)O`, in test [1], the cell count was 593. For the same molecule, the inhibition in test [1] was 0.2% (inactive); in [2], -64.2% (inactive); in test [4], 5.35% (inactive); in [9], 1.89% (inactive). Further, in test [2], the nuclei count was found to be 149%. Further, the z-score in test [3] (setting [10]) was 0.485; in test [3] (setting [11]) it was 1.16; in test [3] (setting [12]) it was -0.56. Besides, the fluorescence slope in test [5] was -0.452 (inactive); in test [7], 0.00588 (inactive). In addition, the NADPH fluorescence slope in [6] was -0.000105 (inactive). For the same molecule, in test [8], the molecule was classed as inactive.

With `CCCCOC(=O)CCc1nc2ccccc2[nH]1`, the cell count in test [1] was 716. For the same molecule, the inhibition in [1] was -2.4% (inactive); in test [2], -50.5% (inactive); in test [4] it was -3.97% (inactive); in [9], 8.4% (inactive). Moreover, the nuclei count in [2] came to 195%. The z-score in test [3] (setting [10]) is -0.361; in test [3] (setting [11]), 0.108; in [3] (setting [12]) it was 1.13. The fluorescence slope in test [5] was -0.484 (inactive); in test [7] it was 0.00514 (inactive). In addition, the NADPH fluorescence slope in test [6] was -5.5e-05 (inactive). In addition, the molecule was called inactive in test [8].

On to `C=CCN(C)CCCNC(=O)/C=N/O`, for which the cell count in [1] was 585. Further, the inhibition in test [1] is -6.9% (inactive); in [2], 22.6% (inactive); in test [4], 31.4% (inactive); in test [9] it was -9.97% (inactive). The nuclei count in [2] worked out at 87%. In addition, the z-score is 1.68 in test [3] (setting [10]), -0.8 in test [3] (setting [11]) and -0.822 in test [3] (setting [12]). For the same molecule, the fluorescence slope in test [5] is -0.504 (inactive); in test [7], 0.00593 (inactive). In addition, in test [6], the NADPH fluorescence slope was -8.8e-05 (inactive). Besides, in [8], the molecule was classed as inactive.

With `CCCc1cc(NCCN2CCOCC2)n2c(nc3ccccc32)c1C#N`, the cell count in test [1] came to 472. Further, the inhibition in test [1] is 0.5% (inactive); in test [2] it was -144% (inactive); in test [4], 1.98% (inactive); in test [9], -18.9% (inactive). This molecule also displayed a nuclei count in test [2] of 105%. Moreover, the z-score in test [3] (setting [10]) was -1.9; in test [3] (setting [11]), 2.65; in test [3] (setting [12]), 0.164. Moreover, the fluorescence slope in test [5] was -0.324 (inactive); in [7], 0.00729 (inactive). Moreover, the NADPH fluorescence slope in test [6] is 7.2e-06 (inactive). For the same molecule, the call in [8] was inactive.
